# Compounds with a hit are over-represented: about 2.1% of the library has one in this group of screens.
# RanGTP-Impb inh = inhibitors of RanGTP-importin-beta interaction, primary screen, biochemical, FRET, CFP-Ran, YFP-importin-beta, homogeneous; inhibition, % (test concentration not listed); cell-free CFP-Ran/YFP-importin-beta FRET ratio; AID 2216; 1.1% of 300,000 active;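 active means more than half of the replicate wells show a fall in the fluorescence ratio signal beyond about 16%, limit read from the data, passing the limit was not always enough; inconclusive means exactly half of the replicate wells pass the set limit; inactive means fewer than half of replicates pass the limit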;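 further: 0% = DMSO wells and 100% = Ran loaded with GDP instead of GTP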
# TNF necrop inh = inhibitors of TNF-alpha induced necroptosis in Jurkat FADD-/- cells | activation (protection from cell death), % at 10 µM | Jurkat FADD-/- TNF necroptosis rescue, ATP luminescence, 24 h; 0 = TNF only, 100 = no-TNF cells | 0.068% of 220,000 active | AID 463075;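 active means activation, meaning protection from cell death, of at least 50% relative to plate controls; inactive means activation below 50%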;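 further: necroptosis triggered by 40 ng/mL TNF-alpha added together with compound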
# Runt-CBFb FRET = blocks binding of human RUNX1 Runt domain to CBFb. 0.46% of 220,000 active. inhibition, % at 20 µM. Cerulean-Runt/Venus-CBFb FRET ratio 530/480, 1 h. AID 1496. Q01196+Q13951;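 active means inhibition over about 50% at 20 µM in the single-dose screen, limit read from the data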;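 further: 0% = DMSO wells and 100% = excess unlabeled CBFb competitor control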
# Target sequence (Q01196 whole entry, looked up, the tested form may be a part): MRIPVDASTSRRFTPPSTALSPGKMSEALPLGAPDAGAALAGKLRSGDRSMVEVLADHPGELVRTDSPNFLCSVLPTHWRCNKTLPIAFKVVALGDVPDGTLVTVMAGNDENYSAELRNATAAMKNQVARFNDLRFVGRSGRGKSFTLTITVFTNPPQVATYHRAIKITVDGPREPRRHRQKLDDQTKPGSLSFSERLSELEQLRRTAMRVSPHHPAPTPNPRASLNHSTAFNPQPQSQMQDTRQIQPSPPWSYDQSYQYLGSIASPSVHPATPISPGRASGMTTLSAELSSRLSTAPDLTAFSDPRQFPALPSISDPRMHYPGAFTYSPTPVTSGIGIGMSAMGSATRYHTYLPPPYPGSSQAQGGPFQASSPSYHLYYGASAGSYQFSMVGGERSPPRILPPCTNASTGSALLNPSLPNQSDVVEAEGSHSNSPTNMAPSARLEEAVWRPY
# Target sequence (Q13951 whole entry, looked up, the tested form may be a part): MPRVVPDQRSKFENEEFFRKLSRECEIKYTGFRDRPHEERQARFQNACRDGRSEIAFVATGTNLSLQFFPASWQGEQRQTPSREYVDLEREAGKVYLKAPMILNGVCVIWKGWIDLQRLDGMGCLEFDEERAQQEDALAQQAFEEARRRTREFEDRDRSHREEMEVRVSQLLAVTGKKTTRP
#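 Schedule: protein complex preformed 1 h, compound exposure 1 h, room temperature, dark; test system: Cerulean-labeled Runt domain protein; amount: 100 nM per protein; buffer or medium: Tris 50 mM pH 7.5, KCl, K2SO4, 0.01% BSA; read-out: loss of energy transfer signal; detection: FRET fluorescence; controls: 5 µM unlabeled CBFb as full-inhibition high control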
# L929 necroptosis = L929 zVAD cell death inhibition. L929 zVAD necroptosis rescue, ATP luminescence, 24 h; with zVAD 60 µM. viability rescue, % at 10 µM. 0.38% of 220,000 active. AID 1377;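 active means activation, scaled between plate controls, above about 75%, limit read from the data; inactive means activation under that limit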;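 further: 0% = zVAD with DMSO and 100% = DMSO alone without zVAD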
# Hck Nef HTS = human Hck-Nef kinase inhibition; P08631; Recombinant Hck-YEEI plus Nef, Z-Lyte FRET kinase assay; inhibition, % at 20 µM; 0.68% of 220,000 active;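 active means Hck-Nef kinase inhibition above about 50%, limit read from the data; inactive means inhibition below that limit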;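 further: 0% = DMSO with Hck plus Nef and 100% = Hck alone without Nef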
# Runt-SMMHC FRET = blocks binding of human RUNX1 Runt domain to CBFb-SMMHC. Cerulean-Runt/Venus-CBFb-SMMHC FRET ratio 530/480, 1 h. inhibition, % at 20 µM. Q01196+Q13951. 0.74% of 220,000 active;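 active means mean inhibition across duplicate retests at 20 µM reaching about 50%, limit read from the data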;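 further: 0% = DMSO wells and 100% = wells with excess untagged CBFb-SMMHC; inhibitors lower the FRET ratio by blocking Runt binding to CBFb-SMMHC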
# Hck Nef conf = Hck-Nef kinase inhibition, confirmation; shares compounds with Hck Nef HTS; Recombinant Hck-YEEI:Nef, Z-Lyte FRET kinase assay; calls only at 10 µM; 28% of 1,300 active; AID 463188;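 active means average inhibition of at least 50%, with Z-scores no higher than 3 in both the phospho-tyrosine peptide and fluorescence counterscreens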
# Numbers without * were called inactive; i = inactive; ? = inconclusive; / = no result shown; + = active, no number.
SMILES,RanGTP-Impb inh,TNF necrop inh,Runt-CBFb FRET,L929 necroptosis,Hck Nef HTS,Runt-SMMHC FRET,Hck Nef conf
CC(CNc1nc2ccc(Cl)cc2n2cnnc12)c1ccccc1 (stereo unspecified),2,/,/,/,/,/,/
O=C(N=Nc1c(O)[nH]c2ccc(Br)cc12)c1cc(-c2cccs2)nc2ccccc12,7,0,3,2,163*,-7,i
COc1ccc(C2=CC3=C(Br)C(=O)C(C)(OC(=O)C4CCCC4)C(=O)C3=CO2)cc1 (stereo unspecified),-5,3,64*,0,82*,18,+
CC(C)[C@H](NC(=O)OC(C)(C)C)c1nnc(SCC(=O)Nc2ccc(Br)cc2)o1,6,-1,0,0,1,-2,/
COc1ccc(/C=C/c2nnc(NC(=O)c3ccco3)s2)cc1,9,2,2,0,53*,21,i
COc1ccccc1C(=O)NCCc1c(C)[nH]c2c(C)ccc(F)c12,0,0,-10,0,-5,-4,/
Cc1ccc(C(=O)NC(=S)Nc2ccc(-c3ccc(CO)o3)cc2)cc1,?,0,11,-1,61*,15,i
CN(C)c1oc(-c2ccccc2)nc1C#N,-1,0,-2,0,5,0,/
N#Cc1c2n(c3c(=O)n(CC(=O)c4ccc(Br)cc4)cnc13)CCCC2,-3,-4,-2,0,1,2,/
CC[n+]1ccc(C)c2cc(SC(F)(F)F)ccc21,4,-1,1,3,72*,5,i
COc1ccc(C(=O)Nc2ccccc2-c2nnn(CC(=O)Nc3ccc4c(c3)OCCO4)n2)cc1,0,-8,-2,0,60*,0,i
Cn1c(O)c(N=NC(=O)c2cc(-c3cccs3)nc3ccccc23)c2ccccc21,-5,0,1,2,14,-8,/
C(=N\NCc1ccccc1)/c1ccc2nccnc2c1,1,1,1,1,68*,-5,+
CCOc1cc(C2C3=C(CC(C)(C)CC3=O)N(CCOC)C3=C2C(=O)CC(C)(C)C3)ccc1OC,2,/,/,/,/,/,/
O=C(N=Nc1c(O)[nH]c2ccccc12)c1cc(NS(=O)(=O)c2cccs2)cc(NS(=O)(=O)c2cccs2)c1,0,1,-3,1,88*,-7,+
Cc1cc(=O)[nH]c(Nc2cccc(C(F)(F)F)c2)n1,5,1,-2,0,3,-4,/
CCCCCCCCCCCCCCCCn1cc[n+](CC(C)=O)c1,/,-13,-4,-1,63*,2,i
O=C1NC(=Nc2ccc(O)cc2)S/C1=C/c1ccco1,-6,-3,5,48,81*,2,i
CCNC(=S)Nc1cc(-c2ccc(Cl)cc2)[nH]n1,1,3,6,65,20,4,/
CN(C(=O)COc1ccc(S(=O)(=O)N2CCOCC2)cc1[N+](=O)[O-])C1CCS(=O)(=O)C1 (stereo unspecified),0,0,3,0,15,-1,/
COc1ccc(/C=N/Nc2nc(-c3ccc(C)cc3)c(NC(C)=O)s2)cc1,-2,2,1,26,83*,-3,i
O=C(Nc1ccc(NC(=O)c2sc3ccccc3c2Cl)cc1Cl)c1ccco1,0,-4,/,0,78*,-4,i
Cc1nn2cc(-c3ccc(Cl)cc3)nc2s1,1,-4,2,1,1,-4,/
COc1ccc(NC(=O)/C(C#N)=C\c2ccc(OCc3ccc(C(=O)O)cc3)c(OC)c2)cc1,-5,0,-3,2,70*,0,i
COc1ccc(NC(=O)Nc2nccs2)cc1,7,-3,1,22,8,-3,/
SMILES,RanGTP-Impb inh,TNF necrop inh,Runt-CBFb FRET,L929 necroptosis,Hck Nef HTS,Runt-SMMHC FRET,Hck Nef conf
CS(=O)(=O)c1ccc2nc(NC(=O)Nc3ccc(Cl)c(Cl)c3)sc2c1,-3,2,1,7,7,-2,/
CC(/C=N/n1c(COc2ccccc2)n[nH]c1=S)=C\c1ccco1,4,-6,15,1,50*,8,i
Cn1c(N)c(C(=O)CSc2nc3ccccc3[nH]2)c(=O)n(C)c1=O,-2,0,2,2,14,3,/
Oc1ccc(/C=N/Nc2nccnc2Cl)cc1,2,-5,0,-1,-2,-4,/
CC(C)(C)c1cc(-c2csc(Nc3ccccc3)[n+]2Cc2ccc(C(=O)O)cc2)cc(C(C)(C)C)c1O,-2,2,-4,1,76*,-12,i
COc1ccc(CNC(=O)C2CCN(C(=O)c3cccc(Cl)c3)CC2)cc1,-5,/,/,/,/,/,/
O=C(COC(=O)CCC(=O)c1ccc(Cl)cc1)NC1CC1,?,0,-2,1,11,0,/
COC(=O)CCC(=O)OC1(C)C(=O)C2=COC(c3ccc(OC)cc3)=CC2=C(Br)C1=O (stereo unspecified),-19,0,38,-1,93*,-20,+
COCCNc1nc(-c2cc(C)n(CCc3ccc(OC)cc3)c2C)cs1,3,-3,/,0,51*,-13,i
COc1ccc2nc(C)cc(SCC(=O)N/N=C/c3ccccc3)c2c1,1,4,2,1,13,-5,/
CC(C)(C)/C(O)=C/c1nc2ccccc2[nH]c1=O,-1,2,2,1,5,11,/
CC1(C)C(c2ccccc2)=NC(c2ccc(Br)cc2)N1O (stereo unspecified),-6,0,1,1,2,0,/
CCCOc1c(Br)cc(C2C3=C(CCCC3=O)N(C)C3=C2C(=O)CCC3)cc1OC,107*,0,-2,0,54*,79*,/
COc1cc2ncnc(NCc3ccco3)c2cc1OC,?,2,-1,16,53*,2,i
Nc1cc([N+](=O)[O-])ccc1Nc1ccccc1,-5,-1,-6,0,82*,-2,i
N#CCC(=O)N/N=C/c1coc2ccccc2c1=O,2,2,-3,0,81*,6,+
CCN1CCN(Cc2ccc(NC(=O)c3ccc(C)c(NC(=O)c4cc(-c5ccc(Br)cc5)n[nH]4)c3)cc2C(F)(F)F)CC1,3,-21,2,68,96*,40,+
COc1ccc(NC(=O)C2CCN(S(=O)(=O)c3cccc4nonc34)CC2)c(OC)c1,-1,/,/,/,/,/,/
CC/C=C/C(=O)N1CC2(CC(c3cccc(NC(=O)CC(c4ccccc4)c4ccccc4)c3)=NO2)C[C@@H]1C(N)=O (stereo partly specified),3,-2,-3,-1,53*,-15,i
CCCCn1nc(C(=O)Oc2ccc3c(C)cc(=O)oc3c2)c2ccccc2c1=O,4,1,30,-1,36,58*,/
CCCC(=O)Nc1ccc(S(=O)(=O)Nc2cc(OC)ncn2)cc1,1,/,/,/,/,/,/

# Bioassay records: PubChem, several laboratories
